What was measured:
[1] = biological target: T1, Polyunsaturated fatty acid 5-lipoxygenase (Rattus norvegicus, UniProt P12527); assay: inhibitory activity against 5-lipoxygenase in rat basophilic leukemia cell line.; format: cell-based, RBL-1
T1 sequence (P12527 whole entry): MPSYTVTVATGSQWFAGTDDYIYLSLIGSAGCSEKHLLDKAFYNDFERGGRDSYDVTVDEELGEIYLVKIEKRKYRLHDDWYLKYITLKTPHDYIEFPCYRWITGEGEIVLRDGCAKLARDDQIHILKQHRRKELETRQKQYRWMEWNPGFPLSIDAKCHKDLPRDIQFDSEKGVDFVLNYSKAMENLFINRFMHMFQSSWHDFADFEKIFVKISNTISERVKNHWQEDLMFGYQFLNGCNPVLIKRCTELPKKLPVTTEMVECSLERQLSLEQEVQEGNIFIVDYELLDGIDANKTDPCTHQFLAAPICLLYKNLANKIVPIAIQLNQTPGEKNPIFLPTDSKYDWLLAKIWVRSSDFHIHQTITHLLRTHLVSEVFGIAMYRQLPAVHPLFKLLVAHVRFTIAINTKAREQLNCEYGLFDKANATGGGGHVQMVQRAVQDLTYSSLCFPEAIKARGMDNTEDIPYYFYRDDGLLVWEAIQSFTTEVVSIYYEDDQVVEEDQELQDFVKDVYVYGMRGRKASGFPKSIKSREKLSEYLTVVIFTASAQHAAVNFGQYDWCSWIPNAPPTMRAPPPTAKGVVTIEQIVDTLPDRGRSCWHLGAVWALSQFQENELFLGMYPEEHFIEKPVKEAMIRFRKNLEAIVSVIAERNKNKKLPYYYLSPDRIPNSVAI

[2] = Inhibition of IL-1 beta biosynthesis in human monocytes; format: functional, cell-based
Summary of the method: (§1)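 Human blood monocytes were isolated by ficoll-hypaque then elutriation and plated at 2×10^6 cells/mL in RPMI 1640 + 5% FBS. Compound in DMSO was added at 10, 3, 1, 0.3 and 0.1 μM for 1 h. Cells were then stimulated with Salmonella typhimurium LPS for about 20 h. Supernatant IL-1 was measured by ELISA and viability by MTT.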

[3] = tested on: Crotalus adamanteus; assay: Compound was evaluated for the inhibition of PLA2.; format: functional
[4] = biological target: Cyclooxygenase (Bos taurus) (UniProt O62664+O62698)
[5] = biological target: Interleukin-1 beta (Homo sapiens) (UniProt P01584); assay: Compound was evaluated for the inhibition of IL-1 beta release by human monocytes.
[6] = organism: Homo sapiens; assay: Compound was evaluated for the inhibition of,IL-1beta biosynthesis.; format: functional; summary of the method: as §1
[7] = tested on: Crotalus adamanteus; assay: Compound was evaluated for the inhibition of,PLA2.; format: functional
[8] = biological target: T2, Polyunsaturated fatty acid 5-lipoxygenase (Rattus norvegicus) (UniProt P12527)
T2 sequence (whole entry): T1 sequence (P12527 whole entry)

[9] = tested on: Crotalus adamanteus; assay: Compound was evaluated for the inhibition of, PLA2.; format: functional
[10] = organism: Homo sapiens; assay: Compound was evaluated for the inhibition of, IL1-beta biosynthesis.; format: functional; summary of the method: as §1
[11] = biological target: T2, Polyunsaturated fatty acid 5-lipoxygenase (Rattus norvegicus); remark: listed apart in the source
[12] = biological target: T2, Polyunsaturated fatty acid 5-lipoxygenase (Rattus norvegicus); assay: Compound was evaluated for the inhibition of 5-LO (lipoxygenase); format: functional
Summary of the method: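 Enzyme source was a 1000g supernatant of homogenized RBL-1 cells, dosed to give 3300–3800 dpm net 5-HETE (9–20 μg cell protein/assay). Compound in 5% DMSO/0.2 M Tris pH 8.5 was preincubated with enzyme for 5 min at 37 °C in pH 7.0 phosphate buffer (EDTA, gelatin, glutathione, CaCl2, indomethacin). Then 0.042 mM [14C]arachidonic acid (final) was added, 2 min. Duplicates; IC50 by linear regression over three concentrations.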

Sequence of Interleukin-1 beta (Homo sapiens) (P01584 whole entry, looked up): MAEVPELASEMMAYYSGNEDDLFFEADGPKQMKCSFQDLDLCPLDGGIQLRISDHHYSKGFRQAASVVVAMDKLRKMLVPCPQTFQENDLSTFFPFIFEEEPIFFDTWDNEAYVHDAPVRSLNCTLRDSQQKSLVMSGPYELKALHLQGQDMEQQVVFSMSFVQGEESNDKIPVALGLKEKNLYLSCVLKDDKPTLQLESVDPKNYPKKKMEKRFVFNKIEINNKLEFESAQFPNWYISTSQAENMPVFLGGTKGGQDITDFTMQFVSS

IC50 [1] [µM] | IC50 [2] [µM] | Structure (SMILES) | also measured
1.9 |  | CN(O)/C=C\C(=O)c1ccc(OCc2ccccc2)cc1 [listing 1 of 2 here] | 
 | 5.4 | O=C(/C=C\N(O)Cc1ccccc1)c1ccc2ccccc2c1 | 
> 25 |  | COc1ccc(C(=O)/C(=C\N(C)O)c2ccc(OC)cc2)cc1 | 
0.61 | 3.6 | O=C(/C=C\N(O)Cc1ccccc1)c1ccc(Cl)c(Cl)c1 | 
> 25 |  | O=C(/C=C\N(O)Cc1ccc(-c2ccccc2)cc1)c1cccs1 | 
0.55 | > 10 | CN(O)/C=C\C(=O)c1ccc(Cl)cc1 | 
> 25 |  | CC(=O)ON(C)/C=C\C(=O)c1ccc([N+](=O)[O-])cc1 | 
> 25 | > 10 | CC(=O)ON(/C=C\C(=O)c1ccc(Cl)cc1)Cc1ccccc1 | 
0.75 |  | CCc1c(N(O)/C=C\C(=O)c2ccc3ccccc3c2)ccc2ccccc12 | 
8.9 |  | C/C(=C/N(C)O)C(=O)c1ccc(OCc2ccccc2)cc1 | 
 | 2.8 | O=C(/C=C\N(O)Cc1ccccc1)c1ccc(F)cc1 | ID50 [3]: > 1000 µM; ID50 [4]: > 750 µM; ID50 [5]: 2.8 µM
> 25 |  | O=C(/C=C\NOCc1ccccc1)c1ccc(-c2ccccc2)cc1 | 
2.6 |  | O=C(/C=C\N(O)Cc1ccc(OCc2ccccc2)cc1)C1CC1 | 
13 |  | CCCCCCCCCCN(O)/C=C\C(=O)c1ccc(F)cc1 | 
> 25 | > 10 | CC(=O)ON(/C=C\C(=O)c1ccc(-c2ccccc2)cc1)Cc1ccccc1 | 
1.5 | 9.9 | O=C(/C=C\N(O)Cc1ccc2ccccc2c1)C1CC1 | 
> 25 |  | CSc1ccc(C(=O)/C(=C\N(C)O)c2ccc(F)cc2)cc1 | 
10 |  | CN(O)/C=C\C(=O)c1ccc(OCc2ccccn2)cc1 | 
1.4 | > 10 | O=C(/C=C\N(O)Cc1ccc(Oc2ccccc2)cc1)C1CC1 | 
> 25 |  | CC(=O)ON(/C=C\C(=O)C(C)(C)C)Cc1ccccc1 | 

IC50 [1] [µM] | IC50 [2] [µM] | Structure (SMILES) | also measured
1.5 | > 10 | CN(O)/C=C\C(=O)c1ccc([N+](=O)[O-])cc1 | 
0.25 |  | C/C(=C/C(=O)c1ccc(F)cc1)N(O)Cc1ccccc1 | 
3.1 |  | O=C(/C=C\N(O)Cc1ccc(-c2ccccc2)cc1)c1ccco1 | 
> 25 |  | COc1ccccc1C(=O)/C=C\N(Cc1ccccc1)OC | 
0.2 | > 10 | O=C(/C=C\N(O)c1ccccc1)c1ccc(F)cc1 | 
4.8 |  | COC(=O)/C=C\N(O)Cc1ccc(OCc2ccccc2)cc1 | 
1.1 | > 10 | CN(O)/C=C\C(=O)c1ccc(OCc2ccccc2)cc1 [listing 2 of 2 here] | 
> 25 |  | CC(=O)ON(C)/C=C\C(=O)c1ccc(-c2ccccc2)cc1 | 
0.12 | > 10 | O=C(/C=C\N(O)CCc1ccccc1)c1ccc(F)cc1 | 
3 | 5.2 | O=C(/C=C\N(O)Cc1ccc(-c2ccccc2)cc1)c1ccc(F)cc1 | 
 |  | CC(c1cc2ccccc2s1)N(O)C(N)=O (stereo unspecified) [ZILEUTON] | ID50 [6]: >30 µM; ID50 [7]: > 1000 µM; ID50 [4]: > 750 µM
> 25 |  | CN(O)/C=C(\C(=O)c1ccccc1)c1ccccc1 | 
0.4 | 7.7 | O=C(/C=C\N(O)Cc1ccc2ccccc2c1)c1ccc(F)cc1 | 
1.2 | > 10 | O=C(/C=C\N(O)Cc1ccc(-c2ccccc2)cc1)C1CC1 | 
0.24 | > 10 | CN(O)/C=C\C(=O)Sc1ccc2ccccc2c1 | 
5 | 5.5 | CN(O)/C=C\C(=O)c1ccc(F)cc1 | 
 |  | COc1ccc2c(c1)c(CC(=O)O)c(C)n2C(=O)c1ccc(Cl)cc1 | ID50 [3]: > 1000 µM; ID50 [8]: > 25 µM; ID50 [5]: > 30 µM
5 | > 10 | CC(C)(C)C(=O)/C=C\N(O)Cc1ccccc1 | 
1.7 | > 10 | O=C(/C=C\N(O)Cc1ccccc1)c1c(Cl)cccc1Cl | 
> 25 | > 10 | CON(/C=C\C(=O)c1ccc(F)cc1)Cc1ccccc1 | 

IC50 [1] [µM] | IC50 [2] [µM] | Structure (SMILES) | also measured
0.81 |  | O=C(/C=C\N(O)c1ccccc1)c1ccc2ccccc2c1 | 
1.8 | > 10 | CN(O)/C=C\C(=O)c1ccc2ccccc2c1 | 
> 25 | > 10 | CC(=O)ON(/C=C\C(=O)c1ccc(F)cc1)Cc1ccccc1 | 
 |  | O=C1CCN(c2ccccc2)N1 [PHENIDONE] | ID50 [9]: > 1000 µM; ID50 [10]: >30 µM; ID50 [11]: 0.48 µM; ID50 [4]: 6.9 µM
2.5 | 1.7 | O=C(/C=C\N(O)Cc1ccccc1)c1ccc([N+](=O)[O-])cc1 | 
1.5 | 2.1 | O=C(/C=C\N(O)Cc1ccccc1)c1ccc(Cl)cc1 | ID50 [12]: 1.5 µM; ID50 [3]: > 1000 µM; ID50 [4]: > 750 µM; ID50 [5]: 2.1 µM
> 25 |  | CC(=O)N(/C=C\C(=O)C(C)(C)C)OCc1ccccc1 | 
 | > 10 | CN(O)/C=C\C(=O)c1ccc(-c2ccccc2)cc1 | 
> 25 |  | COc1ccccc1/C(O)=C/C=N/OCc1ccccc1 | 
2 | 8.9 | O=C(/C=C\N(O)Cc1ccccc1)c1ccncc1 | 
> 25 |  | CC(=O)ON(C)/C=C\C(=O)c1ccc(Cl)cc1 | 
> 25 |  | CC(=O)ON(C)/C=C\C(=O)c1ccc(OCc2ccccc2)cc1 | 
> 25 |  | CC(C)(C)/C(O)=C/C=N/OCc1ccccc1 | 
0.25 | 3.6 | O=C(/C=C\N(O)Cc1ccccc1)c1ccc(-c2ccccc2)cc1 | 
> 25 |  | O=C(/C=C\NOCc1ccccc1)c1ccc(F)cc1 | 
3 |  | O=C(/C=C\N(O)Cc1ccc(-c2ccccc2)cc1)c1ccsc1 | 
> 25 | > 10 | CC(=O)ON(/C=C\C(=O)c1ccc([N+](=O)[O-])cc1)Cc1ccccc1 | 
2.6 | > 10 | O=C(/C=C\N(O)C1CCCCC1)c1ccc2ccccc2c1 | 
0.27 | > 10 | O=C(/C=C\N(O)C1CCCCC1)c1ccc(F)cc1 | 
0.91 |  | CN(O)/C=C\C(=O)c1cc(C(F)(F)F)cc(C(F)(F)F)c1 | 

Reference: ChEMBL document CHEMBL1125338, “Synthesis, chemical, and biological properties of vinylogous hydroxamic acids: dual inhibitors of 5-lipoxygenase and IL-1 biosynthesis” (J Med Chem, 1992)
